Key:
Format in all cases: functional
Saccharomyces cerevisiae [1] = assay: Antifungal activity against Saccharomyces cerevisiae after 5 days by broth microdilution method; settings: 120 h
Rhodotorula mucilaginosa [2] = assay: Antifungal activity against Rhodotorula mucilaginosa after 7 days by Etest; settings: 168 h
Rhodotorula mucilaginosa [3] = assay: Antifungal activity against Rhodotorula mucilaginosa after 7 days by broth microdilution method; settings: 168 h
Magnusiomyces capitatus [4] = assay: Antifungal activity against Dipodascus capitatus after 3 days by broth microdilution method; settings: 72 h
Magnusiomyces capitatus [5] = assay: Antifungal activity against Dipodascus capitatus after 4 days by Etest; settings: 96 h
Magnusiomyces capitatus [6] = assay: Antifungal activity against Dipodascus capitatus after 48 hrs by broth microdilution method
Summary of the method: (§1)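 CLSI M27-A3 broth microdilution. Isolates were identified by ITS1-5.8S-ITS2 sequencing, kept at −70°C in sterile water, and revived on potato dextrose or Sabouraud agar. Drug ranges in wells were 0.015–16 or 0.125–128 μg/ml, depending on the agent. Plates were incubated at 35°C and MICs read visually at 48 h. QC strains were C. krusei ATCC 6258 and C. parapsilosis ATCC 22019.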

Magnusiomyces capitatus [7] = assay: Antifungal activity against Dipodascus capitatus after 48 hrs by Etest
Summary of the method: (§2)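 Etest on 2% glucose-RPMI agar. Yeast suspensions were swabbed across the plates and strips applied, then incubated at 35°C for 48 h. MIC was the lowest concentration where the elliptical inhibition zone border met the strip scale. Each reading was raised to the next 2-fold dilution on the CLSI scale and converted to log2. Isolates were revived from −70°C stocks on potato dextrose or Sabouraud agar.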

Rhodotorula mucilaginosa [8] = assay: Antifungal activity against Rhodotorula mucilaginosa after 48 hrs by broth microdilution method; summary of the method: as §1
Rhodotorula mucilaginosa [9] = assay: Antifungal activity against Rhodotorula mucilaginosa after 48 hrs by Etest; summary of the method: as §2
Saccharomyces cerevisiae [10] = assay: Antifungal activity against Saccharomyces cerevisiae after 48 hrs by broth microdilution method; summary of the method: as §1
Saccharomyces cerevisiae [11] = assay: Antifungal activity against Saccharomyces cerevisiae after 48 hrs by Etest; summary of the method: as §2
[12] = test system: Cutaneotrichosporon mucoides; assay: Antifungal activity against Trichosporon mucoides after 48 hrs by broth microdilution method; summary of the method: as §1
[13] = test system: Cutaneotrichosporon mucoides; assay: Antifungal activity against Trichosporon mucoides after 48 hrs by Etest; summary of the method: as §2
Trichosporon inkin [14] = assay: Antifungal activity against Trichosporon inkin after 48 hrs by broth microdilution method; summary of the method: as §1
Trichosporon inkin [15] = assay: Antifungal activity against Trichosporon inkin after 48 hrs by Etest; summary of the method: as §2
[16] = Antifungal activity against Trichosporon jirovecii after 48 hrs by broth microdilution method; settings: Cutaneotrichosporon jirovecii; summary of the method: as §1
[17] = Antifungal activity against Trichosporon jirovecii after 48 hrs by Etest; settings: Cutaneotrichosporon jirovecii; summary of the method: as §2
[18] = Antifungal activity against Trichosporon domesticum after 48 hrs by broth microdilution method; settings: Apiotrichum domesticum; summary of the method: as §1
[19] = Antifungal activity against Trichosporon domesticum after 48 hrs by Etest; settings: Apiotrichum domesticum; summary of the method: as §2
Trichosporon asahii [20] = assay: Antifungal activity against Trichosporon asahii after 48 hrs by broth microdilution method; summary of the method: as §1
Trichosporon asahii [21] = assay: Antifungal activity against Trichosporon asahii after 48 hrs by Etest; summary of the method: as §2
[22] = test system: Cutaneotrichosporon mucoides; assay: Antifungal activity against Trichosporon mucoides assessed as percent susceptible isolates after 48 hrs by broth microdilution method
Summary of the method: (§3)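 Broth microdilution MICs (CLSI, 35°C, visual read at 48 h) were sorted into categories using CLSI M27-A3 triazole breakpoints. Susceptible was ≤1 or ≤8 μg/ml, SDD was 2 or 16–32 μg/ml, and resistant was ≥4 or ≥64 μg/ml, depending on the agent. Each category is the percentage of isolates falling in it.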

[23] = test system: Cutaneotrichosporon mucoides; assay: Antifungal activity against Trichosporon mucoides assessed as percent susceptible/dose-dependent isolates after 48 hrs by broth microdilution method; summary of the method: as §3
Trichosporon [24] = assay: Antifungal activity against Trichosporon sp. after 3 days by broth microdilution method; settings: 72 h
Trichosporon [25] = assay: Antifungal activity against Trichosporon sp. after 4 days by Etest; settings: 96 h

C[C@@H](c1nc(-c2ccc(C#N)cc2)cs1)[C@](O)(Cn1cncn1)c1cc(F)ccc1F [ISAVUCONAZOLE]
1 µg/mL: MIC50 (Rhodotorula mucilaginosa [2]) | MIC90 (Magnusiomyces capitatus [5]) | MIC90 (Magnusiomyces capitatus [7]) | MIC50 (Rhodotorula mucilaginosa [9])
4 µg/mL: MIC90 (Rhodotorula mucilaginosa [2]) | MIC90 (Rhodotorula mucilaginosa [9])
2 µg/mL: MIC90 (Rhodotorula mucilaginosa [3]) | MIC90 (Rhodotorula mucilaginosa [8])
0.03 µg/mL: MIC50 (Saccharomyces cerevisiae [1]) | MIC50 (Saccharomyces cerevisiae [10])
0.125 µg/mL: MIC50 (Magnusiomyces capitatus [5]) | MIC50 (Magnusiomyces capitatus [7]) | MIC50 (Saccharomyces cerevisiae [11]) | MIC90 [13] | MIC90 (Trichosporon inkin [15]) | MIC90 [17] | MIC90 [19] | MIC90 (Trichosporon asahii [21]) | MIC90 (Trichosporon [25])
0.5 µg/mL: MIC90 (Saccharomyces cerevisiae [1]) | MIC50 (Rhodotorula mucilaginosa [3]) | MIC90 (Magnusiomyces capitatus [4]) | MIC90 (Magnusiomyces capitatus [6]) | MIC50 (Rhodotorula mucilaginosa [8]) | MIC90 (Saccharomyces cerevisiae [10]) | MIC90 (Saccharomyces cerevisiae [11]) | MIC90 [12] | MIC90 (Trichosporon inkin [14]) | MIC90 [16] | MIC90 [18] | MIC90 (Trichosporon asahii [20]) | MIC90 [22] | MIC90 [23] | MIC90 (Trichosporon [24])
0.06 µg/mL: MIC50 (Magnusiomyces capitatus [4]) | MIC50 (Magnusiomyces capitatus [6]) | MIC50 [12] | MIC50 [13] | MIC50 (Trichosporon inkin [14]) | MIC50 (Trichosporon inkin [15]) | MIC50 [16] | MIC50 [17] | MIC50 [18] | MIC50 [19] | MIC50 (Trichosporon asahii [20]) | MIC50 (Trichosporon asahii [21]) | MIC50 [22] | MIC50 [23] | MIC50 (Trichosporon [24]) | MIC50 (Trichosporon [25])

C[C@@H](c1ncncc1F)[C@](O)(Cn1cncn1)c1ccc(F)cc1F [VORICONAZOLE]
2 µg/mL: MIC50 (Rhodotorula mucilaginosa [3]) | MIC50 (Rhodotorula mucilaginosa [8])
0.25 µg/mL: MIC90 (Saccharomyces cerevisiae [1]) | MIC90 (Magnusiomyces capitatus [4]) | MIC90 (Magnusiomyces capitatus [6]) | MIC90 (Saccharomyces cerevisiae [10]) | MIC90 [12] | MIC90 (Trichosporon inkin [14]) | MIC90 [16] | MIC90 [18] | MIC90 (Trichosporon asahii [20]) | MIC90 [22] | MIC90 [23] | MIC90 (Trichosporon [24])
0.03 µg/mL: MIC50 (Magnusiomyces capitatus [5]) | MIC50 (Magnusiomyces capitatus [7]) | MIC50 (Saccharomyces cerevisiae [11]) | MIC50 [13] | MIC50 (Trichosporon inkin [15]) | MIC50 [17] | MIC50 [19] | MIC50 (Trichosporon asahii [21]) | MIC50 (Trichosporon [25])
0.125 µg/mL: MIC50 (Saccharomyces cerevisiae [1]) | MIC50 (Saccharomyces cerevisiae [10]) | MIC90 (Saccharomyces cerevisiae [11]) | MIC90 [13] | MIC90 (Trichosporon inkin [15]) | MIC90 [17] | MIC90 [19] | MIC90 (Trichosporon asahii [21]) | MIC90 (Trichosporon [25])
> 16 µg/mL: MIC50 (Rhodotorula mucilaginosa [2]) | MIC90 (Rhodotorula mucilaginosa [2]) | MIC50 (Rhodotorula mucilaginosa [9]) | MIC90 (Rhodotorula mucilaginosa [9])
0.06 µg/mL: MIC50 (Magnusiomyces capitatus [4]) | MIC90 (Magnusiomyces capitatus [5]) | MIC50 (Magnusiomyces capitatus [6]) | MIC90 (Magnusiomyces capitatus [7]) | MIC50 [12] | MIC50 (Trichosporon inkin [14]) | MIC50 [16] | MIC50 [18] | MIC50 (Trichosporon asahii [20]) | MIC50 [22] | MIC50 [23] | MIC50 (Trichosporon [24])
8 µg/mL: MIC90 (Rhodotorula mucilaginosa [3]) | MIC90 (Rhodotorula mucilaginosa [8])
